Hits are enriched below; roughly 1.3% of the tested compounds scored in any of these assays.
Fam108B counter: mouse Fam108B serine hydrolase inhibitors, primary screen, counter-screen for RBBP9 inhibitor project, biochemical, fluorescence polarization | recombinant Fam108B, FP-Rh probe fluorescence polarization | inhibition, % at 9.51 µM | 0.33% of 300,000 active;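 active = inhibition above the screen mean inhibition plus 3 SD, computed separately per campaign, cut at about 18% in these data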;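 also: inhibitors lower polarization as less probe binds the enzyme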
PME-1 primary: PME-1 inhibitors via competitive probe labeling, primary screen, biochemical, fluorescence polarization, FP-Rh probe, HTS | Protein phosphatase methylesterase 1 (Homo sapiens), Q9Y570 | recombinant PME-1 | inhibition, % at 5.9 µM | 0.53% of 320,000 active | AID 2130, 2009;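 active = inhibition above the campaign mean of all compounds plus 3 SD, cut at about 26% in these data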;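 also: competitive labeling of PME-1 active site by serine hydrolase directed probe; 0% = PME-1 with DMSO and 100% = wells lacking PME-1 enzyme; inhibitors block probe labeling so polarization falls and inhibition rises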
Target sequence (Q9Y570 whole entry, looked up): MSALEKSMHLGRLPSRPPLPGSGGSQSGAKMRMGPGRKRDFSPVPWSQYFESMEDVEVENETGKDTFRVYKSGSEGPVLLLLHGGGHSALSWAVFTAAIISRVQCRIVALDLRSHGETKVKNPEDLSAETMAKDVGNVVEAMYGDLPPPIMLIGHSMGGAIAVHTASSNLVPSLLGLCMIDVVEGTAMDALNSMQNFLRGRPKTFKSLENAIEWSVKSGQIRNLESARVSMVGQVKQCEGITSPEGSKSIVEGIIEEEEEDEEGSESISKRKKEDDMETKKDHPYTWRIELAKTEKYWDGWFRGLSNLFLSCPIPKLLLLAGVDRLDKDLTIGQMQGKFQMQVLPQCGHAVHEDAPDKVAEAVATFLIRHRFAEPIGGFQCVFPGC
RBBP9 inh: human RBBP9 inhibitors, primary screen, biochemical, fluorescence polarization, FP-Rh probe, HTS | 0.2% of 220,000 active | AID 1515, 2009 | inhibition, % at 7.94 µM | recombinant RBBP9;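 active = inhibition above the campaign mean of all tested compounds plus 3 SD, cut at about 14% in these data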;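 also: plate controls were DMSO wells with RBBP9 for no effect and wells lacking RBBP9 protein for full effect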
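Assay system: recombinant human RBBP9; Reagent: Serine-hydrolase probe FP-Rh, 375 nM pre-mixing; Doses: 7.94 µM single dose, 0.794% DMSO; Incubation: 30 min then 45 min, 25 °C; Detection: fluorescence polarization (mP), excitation 525 nm, emission 598 nm; Evaluation: percent inhibition from mP, scaled between DMSO and no-protein wells.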
LYPLA1 inh: LYPLA1 inhibitors, primary screen, counter-screen for PME1 inhibitor project, biochemical, fluorescence polarization, FP-Rh probe ABPP; 0.16% of 320,000 active; Acyl-protein thioesterase 1 (Homo sapiens), O75608; recombinant LYPLA1; AID 2174, 2009; inhibition, % at 5.9 µM;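 active = inhibition above the mean of all tested compounds plus 3 SD, set per campaign, cut at about 14% in these data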;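 also: inhibitors block serine hydrolase probe labeling of LYPLA1 so polarization falls; 0% = enzyme with DMSO and 100% = wells lacking LYPLA1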
Target sequence (O75608 whole entry, looked up): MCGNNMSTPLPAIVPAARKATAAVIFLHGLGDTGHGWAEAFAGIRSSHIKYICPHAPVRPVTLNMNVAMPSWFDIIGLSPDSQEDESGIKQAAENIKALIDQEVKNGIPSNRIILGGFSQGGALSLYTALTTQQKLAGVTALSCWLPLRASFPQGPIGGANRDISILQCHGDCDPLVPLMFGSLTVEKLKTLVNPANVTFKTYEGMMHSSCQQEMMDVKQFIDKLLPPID
PAD4 inh: human PAD4 inhibitors, primary screen, biochemical, fluorescence polarization, 1536-well format; Protein-arginine deiminase type-4 (Homo sapiens), Q9UM07; recombinant PAD4, RCA probe fluorescence polarization; inhibition, % at 6.36 µM; AID 485272, 2010; 0.41% of 330,000 active;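 active = percent inhibition above a cutoff equal to the mean of all tested compounds plus 3 SD, cut at about 15% in these data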;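 also: 0% = PAD4 with RCA probe and DMSO and 100% = probe without PAD4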
LYPLA2 inh: LYPLA2 inhibitors, primary screen, counter-screen for PME1 inhibitor project, biochemical, fluorescence polarization, FP-Rh probe ABPP | 0.38% of 320,000 active | recombinant LYPLA2 | inhibition, % at 5.9 µM | AID 2177, 2009;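 active = inhibition above the screen-wide mean plus 3 SD, limit set per campaign, cut at about 26% in these data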;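 also: 0% = LYPLA2 with DMSO and 100% = wells lacking LYPLA2 enzyme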
RBBP9 inh conf: human RBBP9 inhibitors, retest, confirmation, biochemical, fluorescence polarization, FP-Rh probe, triplicate. shares compounds with RBBP9 inh. recombinant RBBP9. inhibition, % at 7.94 µM. 36% of 410 active;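 active = inhibition above the hit cutoff derived for the primary screen, cut at about 15% in these data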;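 also: 0% = RBBP9 with DMSO and 100% = wells lacking RBBP9 protein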
The depositor's hits bear a star; / = not tested or not shown.

SMILES	Fam108B counter	PME-1 primary	RBBP9 inh	LYPLA1 inh	PAD4 inh	LYPLA2 inh	RBBP9 inh conf
COc1ccc(CN(C(=O)Cn2nnc(-c3ccc(C)o3)n2)C(C(=O)NCC2CCCO2)c2ccco2)cc1 (configuration not stated)	-3	3	-1	-2	-3	1	/
CCC(=O)O[C@]1(C(=O)SCF)[C@H](C)C[C@H]2[C@@H]3C[C@H](F)C4=CC(=O)C=C[C@]4(C)[C@@]3(F)[C@@H](O)C[C@@]21C	0	-1	/	3	0	3	/
COCc1c(C(=O)N/N=C/c2c[nH]c3ccccc23)nnn1-c1nonc1N	1	2	/	2	-4	5	/
CC(Sc1ccc2c(c1)OCCO2)C(=O)Nc1ccc(N2CCOCC2)cc1 (configuration not stated)	1	-2	2	1	4	1	/
COC(=O)CC(=O)CSc1nc2c(cc1C#N)CCC2	3	-3	24*	1	2	1	10
Cn1c(N2CCCC2)nc2c1c(=O)n(Cc1ccc(F)cc1)c(=O)n2C	0	6	-5	3	-3	3	/
COc1cc(-n2nnnc2SCC(=O)N2CCN(c3ccc(F)cc3)CC2)c(OC)cc1Cl	/	/	16*	/	/	/	5
Cc1cc(C(=O)NN=C2C3CC4CC(C3)CC2C4)c2ccccc2n1	-4	0	15*	-3	-5	3	7
CCc1ccc(N2C(=O)Cc3c2nc(N)c(C#N)c3N)cc1	0	7	9	0	-5	-2	/
OC(COc1cccc2ccccc12)CN1CCN(c2ccc(Cl)cc2)CC1 (configuration not stated)	1	3	1	-2	-2	1	/
Clc1cccc2sc(-c3nnc(-c4ccccc4)o3)c(Cl)c12	0	5	20*	1	2	2	7
COc1ccc(C(=O)N(CC(=O)NC(C)(C)C)c2ccc3c(c2)OCCO3)cc1OC	2	4	15*	0	-1	13	6
Cc1ccc(SCC(=O)NC2CCCCCC2)cc1	6	-1	/	-1	4	8	/
O=c1c2cc(N3CCOCC3)ccc2[nH]c(=S)n1Cc1ccccn1	-1	-5	15*	1	2	13	11
Cc1nc([N+](=O)[O-])cn1CC(=O)c1ccccc1	-3	-3	-4	-3	0	0	/
CCCCCC1C(=O)C[C@@H]2CCN3C(=O)CCC[C@H]1[C@H]23 (some centres not stated)	/	/	/	/	2	/	/
CCCCC[C@H](O)/C=C/[C@@H]1[C@@H](C/C=C\CCCC(=O)OC)[C@@H](O)C[C@H]1O	1	-2	18*	-1	0	6	28*
COc1ccc(OC)c(NC(=O)c2cccnc2Sc2cc(C)ccc2C)c1	1	3	41*	2	-1	11	2
N#Cc1ccc(-c2ccccc2)nc1SCC(=O)c1cc2ccccc2oc1=O	-38	-14	30*	-14	-7	-7	-57
CC(=O)Nc1cccc2c1C(=O)N(c1ccccc1OC(C)=O)C2=O	-1	8	-3	2	1	0	/
CCOc1cc(C(=O)NC(C)C2CC3CCC2C3)cc(OCC)c1OCC (configuration not stated)	4	-6	/	-1	6	1	/
COc1ccc(CCNC(=O)CNCC2CCCCC2)cc1OC	3	-1	/	2	4	1	/
CCN(CC)CCN(Cc1cc2cc3c(cc2[nH]c1=O)OCO3)C(=S)NCCOC	2	-1	/	1	0	-3	/
COCCOC(=O)c1c(N)n(CCCN2CCOCC2)c2nc3ccccc3nc12	1	7	-4	-1	-5	0	/
Cn1c(CNC(=O)c2ccccc2F)nnc1SCC(=O)c1ccccc1	2	6	/	0	-9	0	/
SMILES	Fam108B counter	PME-1 primary	RBBP9 inh	LYPLA1 inh	PAD4 inh	LYPLA2 inh	RBBP9 inh conf
C/C=C/CSc1nc2c(c(=O)[nH]c(=O)n2C)n1C(C)C	1	-7	15*	1	-4	10	4
CC(C)C[C@H](N)c1nnc(SCc2ccc(Cl)cc2)o1	3	-2	16*	1	3	2	10
CCn1c(C(=O)NCc2cccnc2)cc2sc(Cl)cc21	1	1	15*	2	7	7	4
CCC(=O)Nc1nn(CC(C)C)c2nc3ccc(C)cc3cc12	2	1	/	-2	-3	-1	/
O=[N+]([O-])c1cccc(C2CC(c3ccccc3)=NN2c2ccccc2)c1 (configuration not stated)	6	-4	/	-3	6	1	/
O=[N+]([O-])c1ccc(Nc2c3ccccc3nc3ccccc23)cc1	/	/	16*	/	/	/	12
O=C(CSc1nnc2ccccn12)N1CCOCC1	2	4	14*	2	-1	2	8
COc1cccc(CNS(=O)(=O)c2ccc3c(c2)N(C(C)=O)CCO3)c1	4	10	/	1	2	2	/
OC(CNC1Cc2ccccc2C1)COc1ccc(F)cc1 (configuration not stated)	-3	3	15*	0	-2	-1	7
O=c1c(Cc2c(F)cccc2Cl)c(O)ccn1CCc1c[nH]c2ccccc12	-1	3	-3	1	1	0	/
O=c1oc2cc(O)ccc2c2oc3cc(O)ccc3c12	9	26	-3	-4	-5	-5	/
O=c1c2ccccc2nc(/C=C/c2cccnc2)n1Cc1ccccc1	/	/	15*	/	/	/	55*
c1cnn(Cc2cnc(N3CCOCC3)s2)c1	-3	-6	5	0	-2	-1	/
O=C(COC(=O)c1ccc(O)cc1)Nc1cccc(S(=O)(=O)NC2=NCCCCC2)c1	-2	-3	-3	-1	-1	-1	/
CC(=O)Nc1ccc2cc3ccc(NC(C)=O)cc3nc2c1	5	-1	50*	-3	-5	0	11
CCOC(=O)C(C)(C)Sc1ncnc2nc[nH]c12	-1	5	16*	0	-3	1	8
CCOC(=O)C(CCCCCOc1ccc([N+](=O)[O-])cc1)C(=O)OCC	1	3	18*	-2	-3	15	6
CN=c1scc(-c2ccccc2F)n1/N=C/c1ccc(O)c(O)c1O	/	/	33*	/	/	/	59*
O=C(O)c1ccc(-n2cccc2/C=C2/NC(=O)N(c3cccc(Cl)c3)C2=O)cc1	/	/	1	/	/	/	/
O=C(O)/C=C/C(=O)NC1CCC(CC2CCC(NC(=O)/C=C/C(=O)O)CC2)CC1 (configuration not stated)	2	1	21*	1	-4	-2	9
